Measured values published in ChEMBL document CHEMBL1157420, “2-phenyl-4-piperazinylbenzimidazoles: orally active inhibitors of the gonadotropin releasing hormone (GnRH) receptor” (Bioorg Med Chem, 2008).
Activity calls are given as the source filed them. The calls are words filed in the database; no cut-off is given here.

Legend:
[1] = target: T1, Gonadotropin-releasing hormone receptor (Homo sapiens, UniProt P30968); experiment: Antagonist activity at human recombinant GnRH receptor assessed as reduction in (D-Trp6)LHRH-induced myo-(1,2)-[3H]inositol production; format: functional
T1 sequence (P30968 whole entry): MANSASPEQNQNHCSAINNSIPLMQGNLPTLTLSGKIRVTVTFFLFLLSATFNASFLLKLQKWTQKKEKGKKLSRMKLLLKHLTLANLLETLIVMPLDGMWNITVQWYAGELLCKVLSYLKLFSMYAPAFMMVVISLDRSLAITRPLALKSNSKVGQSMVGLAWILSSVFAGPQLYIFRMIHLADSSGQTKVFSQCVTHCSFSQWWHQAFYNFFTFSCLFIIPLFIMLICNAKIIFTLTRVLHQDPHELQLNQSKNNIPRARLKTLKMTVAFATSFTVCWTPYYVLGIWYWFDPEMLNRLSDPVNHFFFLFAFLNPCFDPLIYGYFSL
Method in brief: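 Recombinant cells expressing human GnRH receptor, pre-labeled with myo-(1,2)-3H-inositol, incubated 1 h in medium with lithium chloride and D-Trp6-LHRH, with or without antagonist. Cells then lysed and labeled inositol phosphates separated from inositol by […] and counted. Run in triplicate, repeated in three independent experiments; IC50 derived.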

[2] = AUC (0 to infinity) in rat at 1.0 mg/kg, iv; format: ADME, organism-based; parameters: time infinity, dose 1 mg/kg, route intravenous; settings: plasma
[3] = AUC (0 to infinity) in rat at 20 mg/kg, po; format: ADME, organism-based; parameters: time infinity, dose 20 mg/kg, route oral; settings: plasma
[4] = Volume of distribution at steady state in rat at 1.0 mg/kg, iv; format: ADME, organism-based; parameters: dose 1 mg/kg, route intravenous; settings: in vivo, read-out: Vdss
Rattus norvegicus = experiment: Activity in orchidectomized castrated Sprague-Dawley rat assessed as reduction in LH level at 30 mg/kg, po after 24 hrs; format: functional, organism-based; parameters: dose 30 mg/kg; settings: in the assay text read “after 1 to 6 hrs” for “after 24 hrs”
Method in brief: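 Male Sprague–Dawley rats ten days post-castration, jugular-catheterized; basal blood drawn, then vehicle (2% Tween 80/0.04 N HCl) or antagonist given orally. Blood sampled at regular intervals, plasma LH measured by ELISA. Figure legend gives PEG 400 as vehicle, nine animals per group, t = 0 levels set to 100.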

[5] = target: T2, Gonadotropin-releasing hormone receptor (Rattus norvegicus, UniProt P30969); experiment: Displacement of [125I]-(D-Trp6)LHRH from rat recombinant GnRH receptor
T2 sequence (P30969 whole entry): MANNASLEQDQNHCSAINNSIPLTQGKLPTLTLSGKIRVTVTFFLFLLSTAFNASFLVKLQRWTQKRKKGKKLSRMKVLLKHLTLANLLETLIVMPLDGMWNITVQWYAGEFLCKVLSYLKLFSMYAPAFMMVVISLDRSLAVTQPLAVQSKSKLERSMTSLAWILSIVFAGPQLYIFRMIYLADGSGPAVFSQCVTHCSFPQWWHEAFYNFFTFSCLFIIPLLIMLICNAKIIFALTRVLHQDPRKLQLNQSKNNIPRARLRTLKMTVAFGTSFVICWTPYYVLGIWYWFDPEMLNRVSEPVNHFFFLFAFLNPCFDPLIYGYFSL
Method in brief: (§1)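 Membranes from recombinant cells expressing human or rat GnRH receptor, made in 25 mM Tris-Cl pH 7.4 with 0.1% sodium azide and 0.1% BSA. 50 μg protein incubated with about 50,000 cpm 125I-(D-Trp6)-LHRH for 2 h at 4 °C, with increasing unlabeled competitor. Filtered on BSA-presoaked glass-fiber filters, washed twice, counted by gamma counter. Percent inhibition and IC50 derived.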

[6] = Cmax in rat at 20 mg/kg, po; format: ADME, organism-based; parameters: dose 20 mg/kg, route oral; settings: in vivo
[7] = Bioavailability in rat at 20 mg/kg, po; format: ADME, organism-based; settings: in vivo
[8] = Half life in rat plasma at 20 mg/kg, po; format: ADME, organism-based; parameters: dose 20 mg/kg, route oral
[9] = Half life in rat plasma at 1.0 mg/kg, iv; format: ADME, organism-based; parameters: dose 1 mg/kg, route intravenous
[10] = Tmax in rat at 20 mg/kg, po; format: ADME, organism-based; parameters: dose 20 mg/kg, route oral; settings: in vivo
[11] = target: T1, Gonadotropin-releasing hormone receptor; experiment: Displacement of [125I]-(D-Trp6)LHRH from human recombinant GnRH receptor; method in brief: as §1
[12] = target: 5-hydroxytryptamine receptor 2A (Homo sapiens, UniProt P28223); experiment: Binding affinity to 5HT2A receptor
[13] = Plasma clearance in rat at 1.0 mg/kg, iv; format: ADME, organism-based; parameters: dose 1 mg/kg, route intravenous
[14] = target: T2, Gonadotropin-releasing hormone receptor; experiment: Antagonist activity at […] GnRH receptor in CO2 asphyxiated rat primary pituitary cells assessed as reduction in (D-Trp6)LHRH-induced LH release; format: functional, cell-based, Pituitary gland cell
Method in brief: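 Anterior pituitaries from adult rats were minced, dissociated and plated at 30,000 cells/well in DMEM with 25 mM Hepes and 10% FBS, then cultured 72 h at 37 °C, 5% CO2. After washing, cells were treated 3 h in 0.1% BSA medium with an antagonist dose response plus an ED50 concentration of D-Trp6-LHRH. LH in medium measured by RIA; cell toxicity checked by CellTiter-Glo.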

5-hydroxytryptamine receptor 2A, sequence (P28223 whole entry): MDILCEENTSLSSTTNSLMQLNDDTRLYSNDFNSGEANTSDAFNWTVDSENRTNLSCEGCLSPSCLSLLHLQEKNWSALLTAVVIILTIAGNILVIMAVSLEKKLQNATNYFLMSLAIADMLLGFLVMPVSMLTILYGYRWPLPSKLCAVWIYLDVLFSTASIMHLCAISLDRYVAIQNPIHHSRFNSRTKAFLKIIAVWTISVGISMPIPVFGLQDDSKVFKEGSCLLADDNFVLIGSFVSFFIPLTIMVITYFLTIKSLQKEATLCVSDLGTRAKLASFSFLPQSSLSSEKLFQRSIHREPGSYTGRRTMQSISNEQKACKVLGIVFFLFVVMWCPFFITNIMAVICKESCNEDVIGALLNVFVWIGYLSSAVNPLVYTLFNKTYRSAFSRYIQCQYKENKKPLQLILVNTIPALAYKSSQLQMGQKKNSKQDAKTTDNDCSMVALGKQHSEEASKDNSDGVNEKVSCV

IC50 [1]: 4 nM
AUC(0-inf) [2]: 190 ng·h/mL
AUC(0-inf) [3]: 2720 ng·h/mL
Vd [4]: 4.8 L/kg
IC50 [5]: 32 nM
Cmax [6]: 480 ng/mL
bioavailability [7]: 74%
half-life [8]: 3.1 h
half-life [9]: 1.1 h
Tmax [10]: 0.67 h
IC50 [11]: 11 nM
Ki [12]: 230 nM
clearance [13]: 95 mL/min/kg
IC50 [14]: 59 nM
SMILES: CCn1cc(CN2CCN(c3cccc4[nH]c(-c5ccc(C(C)(C)C)cc5)nc34)CC2)c(=O)[nH]c1=O
Activity (Rattus norvegicus): Active
